The list is not random: actives were taken first. Their share in the collection is about 1.5%.
APJ ag – agonists of human APJ apelin receptor; P35414; CHO-K1 APJ PathHunter beta-arrestin, luminescence; 0% DMSO wells, 100% apelin; activation, % at 20 µM; 330,000 compounds, 0.11% hits;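 active = activation more than six SD over the plate average, tested at 20 µM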;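 note: 0% = DMSO alone and 100% = apelin-13 at 10 nM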
Target sequence (P35414 whole entry, looked up): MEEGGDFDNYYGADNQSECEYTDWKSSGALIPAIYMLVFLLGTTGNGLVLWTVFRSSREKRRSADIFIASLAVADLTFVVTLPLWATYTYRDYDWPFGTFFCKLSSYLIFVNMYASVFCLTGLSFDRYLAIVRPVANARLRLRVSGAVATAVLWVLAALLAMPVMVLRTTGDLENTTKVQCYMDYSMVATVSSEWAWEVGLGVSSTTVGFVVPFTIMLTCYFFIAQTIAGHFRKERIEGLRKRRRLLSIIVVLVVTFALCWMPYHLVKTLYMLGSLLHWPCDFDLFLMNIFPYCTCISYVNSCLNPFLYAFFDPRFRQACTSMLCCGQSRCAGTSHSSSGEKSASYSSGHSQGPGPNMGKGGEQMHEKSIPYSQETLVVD
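Assay system – PathHunter CHO-K1 APJ (AGTRL-1) beta-arrestin reporter cells · Compound – one dose, 20 µM compound, 1% DMSO · Timing – compound 90 min 25 °C, reagent 1 h · Measured by – luminescence from split beta-galactosidase complementation, Galacton Star/Emerald II substrate · Measure – beta-arrestin recruitment to APJ as agonist activity, luminescent signal · Benchmarks – DMSO vs Apelin-13 10 nM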
CCR6 antag – blocks CCL20-driven beta-arrestin recruitment at human CCR6; AID 493098; 340,000 compounds, 0.49% hits; inhibition, % at 20 µM; P51684; CHO-K1 CCR6 PathHunter beta-arrestin, luminescence, CCL20-stimulated;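 active = compounds whose inhibition of the agonist-driven luminescence signal at 20 µM reaches about 50%, limit read from the data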;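 note: cells stimulated with CCL20 at 14 nM final; plate controls were DMSO with CCL20 for no effect and DMSO without agonist for full effect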
APJ antag – blocks the human apelin receptor APJ. 330,000 compounds, 0.32% hits. inhibition, % at 20 µM. P35414. CHO-K1 APJ beta-arrestin complementation, luminescence. AID 2521;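 active = inhibition above about 40% at 20 µM, limit read from the data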;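 note: cells challenged with 10 nM apelin-13 agonist together with compound; plate controls were apelin-13 plus DMSO wells for no effect and DMSO wells lacking apelin-13 for full effect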
CXCR6 block – inhibitors of human CXCR6 receptor. O00574. CHO-K1 PathHunter CXCR6 beta-arrestin, luminescence. inhibition, % at 20 µM. 360,000 compounds, 0.36% hits; in the data active = inhibition above about 34%, passing the limit was not always enough;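 note: antagonist mode with CXCL16 agonist at 10 nM final; 0% = 10 nM CXCL16 with DMSO and 100% = unstimulated wells without agonist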
Target sequence (O00574 whole entry, looked up): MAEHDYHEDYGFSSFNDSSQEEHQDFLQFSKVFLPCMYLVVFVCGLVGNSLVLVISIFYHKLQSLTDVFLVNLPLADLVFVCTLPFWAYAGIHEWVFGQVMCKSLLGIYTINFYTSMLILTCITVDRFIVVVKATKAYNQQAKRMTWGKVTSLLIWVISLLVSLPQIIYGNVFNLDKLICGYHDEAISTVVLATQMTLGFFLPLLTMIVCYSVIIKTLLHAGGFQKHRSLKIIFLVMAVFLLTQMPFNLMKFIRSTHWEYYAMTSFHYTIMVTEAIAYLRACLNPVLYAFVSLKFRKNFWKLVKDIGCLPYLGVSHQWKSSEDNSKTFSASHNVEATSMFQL
EBI2 antag – antagonists of human EBI2 receptor. EBI2 beta-arrestin recruitment, luminescence, 7a,25-OHC stimulated. P32249. AID 651636. 360,000 compounds, 0.81% hits. inhibition, % at 5 µM; in the data active = inhibition above about 38%;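 note: enzyme fragment complementation signal reports receptor beta-arrestin coupling in cells; 0% = agonist plus DMSO wells and 100% = wells without agonist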
EBI2 conf – EBI2 (human) antagonism, single concentration confirmation; inhibition, % at 5 µM; 2,400 compounds, 29% hits; AID 651997; shares compounds with EBI2 antag; EBI2 beta-arrestin luminescence, 7a,25-OHC antagonism;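 active = inhibition of at least 50%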
EBI2 agonist – EBI2 agonism counter-screen. 2,400 tested, under 10 active. shares compounds with EBI2 antag. AID 652000. activation, % at 5 µM. EBI2-expressing cells, agonist mode, luminescence, 60 min; 0% vehicle, 100% 7α,25-dihydroxycholesterol control;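 active = activation of at least 50%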
bGal counter – beta-galactosidase inhibition counter-screen | shares compounds with EBI2 antag | purified beta-galactosidase, luminescent Galacton Star, 15 min | inhibition, % at 5 µM | 2,400 compounds, 1% hits | AID 652176;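 active = replicate-average signal at least 3 plate SD below neutral wells, shown as high inhibition, flagging enzyme-inhibiting false positives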;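 note: 0% = DMSO wells with enzyme and 100% = wells lacking enzyme; higher means stronger loss of beta-gal luminescence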
An asterisk follows results filed as active; / = no result given.

SMILES	APJ ag	CCR6 antag	APJ antag	CXCR6 block	EBI2 antag	EBI2 conf	EBI2 agonist	bGal counter
Cc1nnc(SCC(=O)N2CCC(c3noc4ccc(F)cc34)CC2)s1	-4.8	6.4	2.3	21.5	-9.5	/	/	/
O=c1[nH]c(C2CCN(S(=O)(=O)Cc3ccccc3)CC2)nc2c1nnn2Cc1ccccc1	1.0	12.3	4.0	3.6	-11.4	/	/	/
CN1CCN(S(=O)(=O)c2ccc(NC(=S)NC(=O)c3ccc(Cl)cc3)cc2)CC1	/	32.0	/	16.6	-2.4	/	/	/
CCOc1ccc(-c2nc(N)nc(C)c2-c2ccc(Cl)cc2)c(O)c1	-1.6	-3.1	-5.6	-6.5	54.5*	34.6	-0.2	0.1
COc1ccc2[nH]c(C(=O)N3CCN(Cc4ccccc4)CC3)cc2c1OC	-4.6	5.9	15.7	-2.9	52.4*	17.0	0.5	-9.6
O=C(COc1cccnc1[N+](=O)[O-])Nc1cccc(Br)c1	-1.6	10.5	8.7	0.7	-5.1	/	/	/
CCOC(=O)[C@]12CCCC=C1N(Cc1ccccc1)C(=O)[C@H](CC(=O)NCc1ccc(C)o1)C2	/	/	/	/	0.0	/	/	/
COc1ccc([C@H]2CC(=O)C=C(c3ccc4ccccc4c3)C2)cc1OC	-3.5	4.7	3.1	10.0	61.9*	50.9*	-1.7	1.1
COc1cc(/C=C(/C#N)C(=O)Nc2ccc(C)cc2)ccc1Oc1nc(Cl)ncc1F	6.6	14.8	-24.2	-4.2	49.1*	46.2	-0.8	-13.4
CCN(CC(=O)Nc1c(F)cccc1F)C(=O)c1ccc(N2CCCCC2)c([N+](=O)[O-])c1	-3.0	14.1	10.5	2.8	6.5	/	/	/
CCn1ncc(S(=O)(=O)Nc2cccnc2)c1C	5.7	4.4	-19.4	-5.7	-15.8	/	/	/
N#C/C(=C\c1ccc(Br)s1)C(=O)N1CCN(c2ccccc2)CC1	2.5	4.6	7.4	8.9	73.2*	20.6	0.0	8.0
COc1cccc(CN(C)C(=O)Cc2c[nH]c3ccccc23)c1	-4.2	4.2	9.3	-7.0	51.2*	39.8	-1.1	-3.3
CC1(C)Cc2c(C#N)c(SCCC#N)nc(N3CCOCC3)c2CS1	0.4	12.9	-5.6	-7.8	69.5*	39.3	-0.4	1.8
O=C(c1cc2ccccc2o1)N1CCN(c2ccccc2Cl)CC1	0.8	10.2	13.2	-3.8	86.1*	67.3*	-0.5	-13.0
COc1ccc(Cc2c(-c3ccc(C#N)cc3)nc3c4ccccc4ccn23)c(C)c1	/	/	/	1.1	31.8	/	/	/
Cc1ccc(C(C)C)c(OCC(=O)N2CCN(c3ncccn3)CC2)c1	0.2	-0.6	-0.1	4.1	48.4*	44.0	-0.2	0.0
CN(C(=O)c1ccc(=O)n(Cc2ccc(Cl)cc2)c1)c1ccccc1	-0.4	4.3	-13.2	-2.4	56.0*	36.4	-1.2	-14.1
O=C(Nc1cccnc1)/C(N=Nc1cccnc1)=C(\O)c1ccccc1	0.0	-13.9	-5.2	0.9	3.1	/	/	/
CC(C)(C)NC(=O)c1cc([N+](=O)[O-])ccc1N1CCCCC1	/	8.3	/	-0.3	57.4*	38.6	0.3	2.5
O=C(O)c1cc(O)c2c(c1)C(=O)c1cccc(O)c1C2=O	12.9	78.9*	-1.5	48.4*	5.2	/	/	/
COc1cc(NC(=O)N2CCc3nc(Nc4cc(Cl)cc(Cl)c4)ncc3C2)cc(OC)c1OC	/	/	/	-4.5	47.1*	7.1	-0.1	-15.1
CCOc1ccc(NC(=S)N2CCC(C(O)(c3ccccc3)c3ccccc3)CC2)cc1	1.8	9.0	-13.7	2.5	44.4*	2.3	-0.8	-7.5
COc1cccc(NC(=O)Cn2c3ccccc3c3nc4n(c(=O)c32)CCCS4)c1	-0.2	11.0	5.6	0.2	82.6*	49.9	1.0	3.6
O=C(CSc1nc2nn(-c3ccccc3)c(=O)c-2c2n1CCCCC2)c1ccc(O)c(O)c1	-3.0	23.3	2.1	-0.4	1.7	/	/	/
SMILES	APJ ag	CCR6 antag	APJ antag	CXCR6 block	EBI2 antag	EBI2 conf	EBI2 agonist	bGal counter
O=C(/C=C/c1ccccc1)N1CCC(c2ccccc2)C1 (stereo not drawn)	-3.5	4.9	2.9	-4.4	64.2*	49.5	0.2	4.9
CCOc1ccccc1N1CCN(CC(=O)N(C)CC(=O)Nc2ccccc2CC)CC1	/	/	/	-4.1	-1.4	/	/	/
COC(=O)[C@@]12C[C@@H](CC(=O)NCCC(C)C)C(=O)N(Cc3cccc4ccccc34)C1=CCC(C)(C)C2	/	/	/	/	12.7	/	/	/
O=C(NNC(=S)Nc1ccccc1)c1ccncc1	-3.8	6.3	-5.1	-3.2	-2.9	/	/	/
COc1cc(C(=O)N2CCN(C(=O)COc3ccc4ccccc4c3)CC2)cc(OC)c1OC	-3.3	2.9	25.1	-7.3	70.6*	50.1*	0.5	5.8
Cc1ccc2c(C)c(C(=O)N3CCN(Cc4ccc5c(c4)OCO5)CC3)oc2c1C	-3.3	-3.9	2.2	-0.3	44.4*	16.3	1.5	5.5
CN(Cc1ccc(Cl)c(Cl)c1)C(C(=O)NCc1ccccc1)c1ccc(C(F)(F)F)cc1 (stereo not drawn)	/	/	/	/	21.3	/	/	/
CCN1CCN(C(=O)c2cc3cc(Cl)ccc3[nH]2)CC1	-4.8	2.9	12.5	-3.8	83.7*	66.7*	0.6	8.2
O=C(COc1ccc(-c2nnc(N3CCCCC3)c3ccccc23)cc1)N1CCCCC1	0.2	14.5	3.1	-5.1	-11.9	/	/	/
CCOC(=O)C1CCCCN1C(=O)c1ccc2nc(Cc3ccc(OC)cc3)oc2c1 (stereo not drawn)	-5.2	9.5	-11.4	1.8	61.1*	49.0	0.2	3.2
COc1ccc(-c2nc3ccccc3[nH]2)cc1	0.8	-0.8	5.5	-2.2	-6.3	/	/	/
COc1ccc(NC(=O)C2(C)Cc3c(-c4cccc(C(F)(F)F)c4)ccnc3O2)cn1 (stereo not drawn)	/	/	/	3.9	-4.0	/	/	/
O=C(NC(c1ccccc1)c1ccc2ccccc2n1)C1CCN(CCOc2ccc(Cl)cc2Cl)CC1 (stereo not drawn)	/	/	/	10.2	39.5	/	/	/
CCCCNC(=O)CSc1nc2ccc(Nc3nc(N4CCOCC4)nc(N4CCOCC4)n3)cc2s1	-2.3	10.2	-9.3	1.3	32.9	/	/	/
CN1C(=O)C(C)(C)N(C(=O)c2cccc([N+](=O)[O-])c2)c2ccccc21	-2.4	19.0	-3.9	-4.6	-1.2	/	/	/
NC(=O)c1ncn([C@@H]2O[C@H](CNCc3cccc(OC4CCCC4)c3)[C@@H](O)[C@H]2O)n1	/	-1.2	/	9.7	-5.3	/	/	/
O=C(/C=C/c1ccc(Cl)c(Cl)c1)N1CCOCC1	3.6	1.9	21.8	-2.2	57.4*	55.3*	-1.2	-19.9
O=C(CCc1nnc(CCc2ccccc2)o1)NC(c1cccnc1)C(F)(F)F (stereo not drawn)	-3.3	4.2	-3.1	4.3	1.2	/	/	/
COc1cccc(-c2cnc3c(NC(C)=O)cc(-c4ccc(C(=O)N5CCOCC5)cc4)cn23)c1	/	/	/	7.2	24.7	/	/	/

Compound activity from PubChem.
